KCC2 mod: KCC2 (human) Cl- transport modulation; Q9H2X9; KCC2 cells, thallium flux FluoZin-2 fluorescence; B-score of Tl+ flux slope (higher = more flux/activation; lower = inhibition) at 10 µM; 2.2% of 190,000 active;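 active = thallium flux slope and its plate-corrected score both differing from the plate sample mean at a set confidence after two filtering rounds, in either direction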;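 note: slope of fluorescence scaled to starting intensity during 10 to 20 s after thallium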
Arbovirus inh: antivirals against arbovirus infection; arbovirus infection cell-based antiviral screen; inhibition, % at 10 µM; 0.37% of 200,000 active; AID 1251; in the data active = inhibition above about 30%
MDM2 E3 inh: Mdm2 E3 ligase (human) inhibition; cell-based MDM2 ubiquitination luciferase reporter, 2 h; 0 = plate control, 100 = twice control, blank-subtracted; signal enhancement, % at 5 µM; 0.11% of 210,000 active; AID 1230;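 active = signal enhancement of 30% or more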;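 note: luminescence tracks abundance of the self-degrading MDM2-luciferase fusion protein; higher signal means inhibition of MDM2 E3 ligase activity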
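Material: stable MDM2–luciferase fusion reporter cells / Quantity: 2000 cells/well / Dosing: single 5 µM compound dose, 0.2% final DMSO / Buffer or medium: DMEM / Schedule: 4 h cell settling then 2 h compound exposure, 37 °C / Detection: luminescence with SteadyLite reagent, 15 min at room temperature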
ROMK mod: human ROMK K+ channel modulation, primary screen. P48048. Tet-inducible ROMK, thallium flux fluorescence; actives lie on both sides. B-score at 10 µM. 2% of 130,000 active. AID 1918;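 active = signal ratio slope over the read window, or its plate-corrected B-score, at least 3 SD from the plate mean, either direction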;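 note: B-score of the F/F0 ratio slope over 7 to 12 s after thallium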
Target sequence (P48048 whole entry, looked up): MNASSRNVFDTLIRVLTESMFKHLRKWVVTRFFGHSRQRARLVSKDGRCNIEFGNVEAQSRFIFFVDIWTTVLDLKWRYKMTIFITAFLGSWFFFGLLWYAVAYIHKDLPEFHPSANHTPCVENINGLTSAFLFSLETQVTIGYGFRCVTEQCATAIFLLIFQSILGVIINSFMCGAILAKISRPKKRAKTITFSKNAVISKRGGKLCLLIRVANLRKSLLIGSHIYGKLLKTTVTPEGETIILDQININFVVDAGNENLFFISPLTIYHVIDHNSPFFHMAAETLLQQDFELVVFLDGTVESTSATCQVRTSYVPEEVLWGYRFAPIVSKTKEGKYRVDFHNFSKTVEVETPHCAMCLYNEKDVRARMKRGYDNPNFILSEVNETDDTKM
PKD1 kinase inh: PKD1 (human) kinase inhibition; Q15139; PKD1 kinase fluorescence polarization assay; inhibition, % (test concentration not listed); 0.056% of 200,000 active; AID 797; in the data active = inhibition above about 50%
Calpain2 inh: calpain II (pig) inhibition; purified calpain II, fluorogenic peptide substrate, 30 min; inhibition, % at 16 µM; 0.37% of 220,000 active;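 active = inhibition above about 50%, limit read from the data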
KCC2 secondary: confirmation of human KCC2 transport modulators; AID 1713; shares compounds with KCC2 mod; HEK293-KCC2, thallium flux, FluoZin2 fluorescence; active compounds read high; normalised thallium flux (F/F0 slope) at 10 µM; 15% of 3,700 active;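 active = thallium flux slope above the same plate's solvent-only control mean plus 3 SD; inconclusive = the two replicate wells disagree; inactive = no significant difference from solvent-only control wells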
KCC2 bumet counter: bumetanide-insensitive thallium flux in KCC2 cells with ouabain, counter-screen; normalized thallium flux at 10 µM; shares compounds with KCC2 mod; AID 1714; 49% of 3,700 active; HEK293-KCC2 + bumetanide/ouabain, thallium flux FluoZin2; active compounds read high;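 active = thallium entry rate above the same plate's blocked-transporter control wells by more than 3 SD; inconclusive = the two repeat wells disagree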;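 note: raw slope of fluorescence over initial fluorescence between 10 and 20 s after thallium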
KCC2 sec2: confirmation of human KCC2 transport modulators. shares compounds with KCC2 mod. HEK293-KCC2, thallium flux FluoZin2 fluorescence; actives lie on both sides; F/F0 rise rate, 10–20 s post-thallium. normalized thallium flux at 10 µM. 23% of 3,700 active;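 active = thallium flux slope more than 3 SD above or below the plate's solvent-only control mean, mostly below; inconclusive = the two repeat wells disagreed; inactive = no significant shift from solvent-only controls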;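 note: raw slope with 0.1% DMSO as baseline and bumetanide as block control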
HEK293 Tl flux: counter-screen for KCC2 modulators: effect in parental HEK293 cells. shares compounds with KCC2 mod. thallium flux FluoZin2, ouabain; baseline-ratio fluorescence slope, 10–20 s after thallium. thallium flux rate (normalised fluorescence) at 10 µM. 46% of 3,700 active. AID 1716;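 active = thallium flux rate significantly above the same plate's solvent-only control wells, beyond their mean plus 3 SD; inconclusive = the two replicate wells gave conflicting results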
KCC2 retest ouab: confirmation of human KCC2 modulators with ouabain | HEK293-KCC2, thallium flux FluoZin2 fluorescence; bidirectional: low = inhibitor, high = activator | shares compounds with KCC2 mod | raw Tl+ flux slope (below DMSO = inhibition, above = activation) at 10 µM | AID 1717 | 48% of 3,700 active;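 active = thallium flux slope beyond 3 SD from same-plate DMSO control mean in most replicates, usually higher, sometimes lower; inconclusive = repeat tests gave conflicting results; inactive = no significant difference from controls in most replicates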;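 note: slope of initial-normalized fluorescence between seconds 10 and 20 after thallium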
HEK counter2: counter-screen for KCC2 modulators: effect in parental HEK293 cells; shares compounds with KCC2 mod; thallium flux FluoZin-2 fluorescence slope; thallium flux slope at 10 µM; 33% of 3,700 active;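 active = thallium flux slope above the same plate's solvent-control mean plus 3 SD in both duplicate wells; inconclusive = duplicate wells that disagreed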;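 note: run without ouabain in cells lacking the KCC2 cotransporter; slope of fluorescence scaled to its starting value between 10 and 20 s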
Active calls of the source: *; i = inactive; u = inconclusive; x = not tested or not shown. The list is not random: actives were taken first. Their share in the collection is about 3.7%.

SMILES	KCC2 mod	Arbovirus inh	MDM2 E3 inh	ROMK mod	PKD1 kinase inh	Calpain2 inh	KCC2 secondary	KCC2 bumet counter	KCC2 sec2	HEK293 Tl flux	KCC2 retest ouab	HEK counter2
O=C(CC1NCCN(Cc2ccccc2)C1=O)Nc1ccccc1 (stereo unspecified)	-0.16	x	-3	x	x	-16	x	x	x	x	x	x
CCOC(=O)C(=CNc1ccc2c(c1)CCN2C(C)=O)C(=O)OCC	x	x	7	x	x	7	x	x	x	x	x	x
COCCCNC(=S)N/N=C/c1cccc(OC)c1O	0.33	x	-9	x	x	-128	x	x	x	x	x	x
N#Cc1c2n(c3c(=O)n(Cc4ccccc4)cnc13)CCCC2	-0.47	-11	-9	x	-7	23	x	x	x	x	x	x
O=C(OC1CCc2ccccc2C1=O)c1ccccc1O (stereo unspecified)	-3.8*	2	4	x	-1	8	0.0087	u	0.027*	0.0075	0.013*	0.011
CNC(=S)N=Nc1c(O)[nH]c2ccccc12	4.1*	3	-10	-0.79	1	2	0.011	0.021*	0.034	0.011*	0.024	0.012*
C=CCN(CC=C)C(=S)NC(=O)Cc1cccc2ccccc12	x	56*	7	x	-8	-41	0.043*	0.15*	0.061*	0.1*	0.13*	0.054*
CCN(CC)c1ccc2cc(C(=O)Nc3ccccn3)c(=O)oc2c1	i	-7	-72	x	-8	-36	0.0031*	u	0.016*	0.0037*	0.0054*	0.0065*
O=C(CCn1c(=O)c2ccccc2n(CC(=O)NC2CCCC2)c1=O)NCc1ccco1	-0.83	4	-24	x	-8	-8	x	x	x	x	x	x
O=C1c2cccc3cccc(c23)C(=O)N1OS(=O)(=O)c1ccc(Cl)cc1	0.95	-10	-12	0.5	5	-211	x	x	x	x	x	x
O=C(CCC(=O)N1CCc2ccccc21)N1CCc2ccccc21	0.3	x	x	x	2	x	x	x	x	x	x	x
O=C(NC1CCCC1)C(c1ccncc1)N(Cc1ccccc1)C(=O)c1ccc(-c2ccccc2)[nH]1 (stereo unspecified)	-2.1	-30	-12	-0.82	-14	-80	x	x	x	x	x	x
CC(=O)Nc1ccc(NC(=O)c2cc(C)nn2-c2ccccc2)cc1	0.0017	8	-1	x	-5	-13	x	x	x	x	x	x
CCc1nc2c(c(=O)[nH]1)C1(CCCC1)Cc1ccccc1-2	x	2	-1	0.61	-5	-29	0.0096	0.0059	0.033	0.0074	0.023	0.01
Oc1nc(Nc2ccc(F)cc2)sc1/C=C1\C=Nc2ccccc21	-0.64	x	-14	1.5	x	-18	x	x	x	x	x	x
O=c1c2ccccc2[nH]c(=S)n1Cc1cccs1	26*	-1	-4	0.02	-5	36	u	0.048*	0.029	0.017*	0.041*	0.012*
Cn1c(=O)c(=O)n(C)c2cc(S(=O)(=O)N3CCCC3C(=O)NCc3cccs3)ccc21 (stereo unspecified)	0.029	x	-12	x	x	-26	x	x	x	x	x	x
O=C(CSc1nnc(-c2ccccc2)o1)N1CCc2ccccc2C1	-3.4*	-5	-22	-0.00028	4	10	0.0061	0.0038	0.025*	u	0.013*	0.0098
c1ccc2sc(SN3CCOCC3)nc2c1	2.8*	-4	6	x	-8	-9	0.0077	0.013*	0.027	0.011*	0.021	u
CC(=O)c1cccc(NC(=S)NC(=O)Cc2ccccc2)c1	6.2*	2	-10	0.023	1	3	0.0079	0.0091*	u	0.01*	0.02	u
Cn1c(COc2cccc3ccccc23)nnc1SCC(=O)OC1CCCCC1	-1.1	x	x	x	x	28	x	x	x	x	x	x
COCCNc1nc2c(c(=O)n(Cc3ccc(OC)cc3)c(=O)n2C)n1C	x	3	-8	-0.38	0	x	x	x	x	x	x	x
O=C(O)CCCCCNS(=O)(=O)c1c(Cl)cccc1Cl	x	0	-10	x	0	-7	x	x	x	x	x	x
O=C(NCc1ccco1)C1CC(c2ccccc2C(F)(F)F)=NO1 (stereo unspecified)	-0.5	x	-10	x	x	-16	x	x	x	x	x	x
COc1cc(NC(=O)c2n[nH]c(=O)c3ccccc23)cc(OC)c1	-0.18	x	x	x	x	-34	x	x	x	x	x	x
SMILES	KCC2 mod	Arbovirus inh	MDM2 E3 inh	ROMK mod	PKD1 kinase inh	Calpain2 inh	KCC2 secondary	KCC2 bumet counter	KCC2 sec2	HEK293 Tl flux	KCC2 retest ouab	HEK counter2
Cc1cc(C)n(C(=O)c2ccc(S(=O)(=O)NCC3CCCO3)cc2)n1 (stereo unspecified)	x	3	4	x	-3	-16	x	x	x	x	x	x
CCc1cc2cccc(C)c2nc1SCC(=O)N1CCN(C(=O)c2ccco2)CC1	-3.2*	-11	-14	x	-1	1	0.016	0.0043	0.021*	0.0047*	0.013*	0.0072*
CCC1(c2ccc(Cl)cc2)NC(=S)N(c2ccc(C)c(C)c2)N1 (stereo unspecified)	93*	x	-1	x	x	-9	0.05*	0.12*	0.044*	0.1*	0.087*	0.038*
O=C(O)CC(NC(=O)Cc1ccc(Cl)cc1)c1ccco1 (stereo unspecified)	-3.4*	-1	x	0.22	-3	-10	0.018	0.0042	0.031	0.0077	0.016	0.011
C/C(=N\NC(=S)Nc1ccc(F)cc1)C1CC1	8.4*	4	-9	x	1	18	0.0075	0.024*	0.036	0.018*	0.028*	0.022*
Cc1nc2nc(-c3ccc(Cl)cc3)cn2nc1C	x	-12	-66	-0.26	1	-467	0.0086	0.0057	0.031	0.0087	0.019	0.012
Cc1nc(-c2nc(-c3c(C(=O)NNC(=O)c4ccc(Cl)cc4)noc3C)cs2)cs1	103*	x	-7	1.3	x	-27	0.043*	0.15*	0.042	u	0.092*	0.021*
Nc1nc(CN2CCN(c3ccccc3)CC2)nc(Nc2ccc(Cl)cc2)n1	0.97	-3	-27	0.2	2	5	x	x	x	x	x	x
